Test results published in ChEMBL document CHEMBL5678805, “Intermittent administration of MEK inhibitor GDC-0973 plus PI3K inhibitor GDC-0941 triggers robust apoptosis and tumor growth inhibition” (Cancer Res, 2012).
Activity calls are given as the source filed them. The calls are words filed in the database; no cut-off is given here.

Assays:
[1] = molecular target: RAC-alpha serine/threonine-protein kinase (Homo sapiens, UniProt P31749); assay: Inhibition of Akt1 (unknown origin)
[2] = molecular target: Mitogen-activated protein kinase kinase kinase 5 (Homo sapiens, UniProt Q99683); assay: Inhibition of ASK1 (unknown origin)
Chain of Mitogen-activated protein kinase kinase kinase 5 (Q99683 whole entry): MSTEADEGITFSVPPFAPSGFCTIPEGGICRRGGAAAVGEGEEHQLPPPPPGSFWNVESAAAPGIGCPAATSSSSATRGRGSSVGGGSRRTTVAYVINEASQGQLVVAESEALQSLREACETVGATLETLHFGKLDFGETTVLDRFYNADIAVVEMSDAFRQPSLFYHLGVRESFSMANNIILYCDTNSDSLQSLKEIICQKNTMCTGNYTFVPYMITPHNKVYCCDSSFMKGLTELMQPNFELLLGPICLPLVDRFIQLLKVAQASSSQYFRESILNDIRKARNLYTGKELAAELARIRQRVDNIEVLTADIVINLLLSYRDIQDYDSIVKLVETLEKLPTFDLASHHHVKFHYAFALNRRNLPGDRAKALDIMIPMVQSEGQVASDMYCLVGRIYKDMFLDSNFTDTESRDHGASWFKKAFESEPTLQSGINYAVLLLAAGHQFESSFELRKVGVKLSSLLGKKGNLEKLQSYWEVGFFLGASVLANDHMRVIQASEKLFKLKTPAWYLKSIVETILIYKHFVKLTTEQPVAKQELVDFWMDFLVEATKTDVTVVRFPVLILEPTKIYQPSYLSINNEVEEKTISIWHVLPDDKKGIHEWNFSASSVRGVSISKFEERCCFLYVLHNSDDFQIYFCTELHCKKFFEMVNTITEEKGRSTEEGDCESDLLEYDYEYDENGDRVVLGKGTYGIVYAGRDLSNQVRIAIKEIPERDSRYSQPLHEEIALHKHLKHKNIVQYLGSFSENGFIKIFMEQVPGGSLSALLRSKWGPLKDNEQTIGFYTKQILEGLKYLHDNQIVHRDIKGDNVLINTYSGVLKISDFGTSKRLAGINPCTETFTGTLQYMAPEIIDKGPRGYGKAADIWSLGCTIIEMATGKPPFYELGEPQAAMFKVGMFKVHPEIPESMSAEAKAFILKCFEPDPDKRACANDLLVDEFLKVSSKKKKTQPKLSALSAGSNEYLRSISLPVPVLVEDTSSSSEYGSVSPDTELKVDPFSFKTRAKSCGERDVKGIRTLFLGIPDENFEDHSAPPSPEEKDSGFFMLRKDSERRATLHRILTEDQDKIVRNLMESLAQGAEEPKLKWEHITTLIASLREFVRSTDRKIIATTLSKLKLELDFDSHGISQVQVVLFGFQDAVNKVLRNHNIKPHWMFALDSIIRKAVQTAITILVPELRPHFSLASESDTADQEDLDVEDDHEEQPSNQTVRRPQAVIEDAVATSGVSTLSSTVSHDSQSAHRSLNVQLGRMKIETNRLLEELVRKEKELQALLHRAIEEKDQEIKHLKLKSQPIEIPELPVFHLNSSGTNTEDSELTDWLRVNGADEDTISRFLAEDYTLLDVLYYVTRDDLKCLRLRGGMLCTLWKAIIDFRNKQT

[3] = molecular target: Cyclin-dependent kinase 2/cyclin E1 (Homo sapiens, UniProt P24941); assay: Inhibition of CDK2/cyclinE (unknown origin); assay type: protein-complex assay
CDK6/cyclin D3 = CDK6/cyclin D3 (Homo sapiens, UniProt Q00534); assay: Inhibition of CDK6/cyclinD3 (unknown origin); assay type: protein-complex assay
Chain of CDK6/cyclin D3 (P30281 whole entry): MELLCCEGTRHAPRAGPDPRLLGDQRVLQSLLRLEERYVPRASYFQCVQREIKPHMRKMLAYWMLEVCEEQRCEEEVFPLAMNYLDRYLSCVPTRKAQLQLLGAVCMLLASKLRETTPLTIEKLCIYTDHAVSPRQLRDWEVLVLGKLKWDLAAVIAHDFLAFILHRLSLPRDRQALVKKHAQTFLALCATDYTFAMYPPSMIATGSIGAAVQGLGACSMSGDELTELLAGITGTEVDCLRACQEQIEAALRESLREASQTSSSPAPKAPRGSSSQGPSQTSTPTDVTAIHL
Chain of CDK6/cyclin D3 (Q00534 whole entry): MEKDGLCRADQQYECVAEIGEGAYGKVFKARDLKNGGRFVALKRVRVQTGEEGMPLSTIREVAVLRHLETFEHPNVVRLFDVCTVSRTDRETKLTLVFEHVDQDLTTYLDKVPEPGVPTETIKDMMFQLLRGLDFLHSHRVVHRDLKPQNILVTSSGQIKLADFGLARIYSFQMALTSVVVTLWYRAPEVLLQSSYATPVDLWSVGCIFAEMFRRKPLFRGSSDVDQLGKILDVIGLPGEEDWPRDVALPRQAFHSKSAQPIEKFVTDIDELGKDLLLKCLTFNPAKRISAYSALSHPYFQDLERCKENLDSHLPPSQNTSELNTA

[4] = molecular target: Dual specificity tyrosine-phosphorylation-regulated kinase 2 (Homo sapiens, UniProt Q92630); assay: Inhibition of DYRK2 (unknown origin)
[5] = molecular target: Serine/threonine-protein kinase MARK2 (Homo sapiens, UniProt Q7KZI7); assay: Inhibition of EMK1 (unknown origin)
Chain of Serine/threonine-protein kinase MARK2 (Q7KZI7 whole entry): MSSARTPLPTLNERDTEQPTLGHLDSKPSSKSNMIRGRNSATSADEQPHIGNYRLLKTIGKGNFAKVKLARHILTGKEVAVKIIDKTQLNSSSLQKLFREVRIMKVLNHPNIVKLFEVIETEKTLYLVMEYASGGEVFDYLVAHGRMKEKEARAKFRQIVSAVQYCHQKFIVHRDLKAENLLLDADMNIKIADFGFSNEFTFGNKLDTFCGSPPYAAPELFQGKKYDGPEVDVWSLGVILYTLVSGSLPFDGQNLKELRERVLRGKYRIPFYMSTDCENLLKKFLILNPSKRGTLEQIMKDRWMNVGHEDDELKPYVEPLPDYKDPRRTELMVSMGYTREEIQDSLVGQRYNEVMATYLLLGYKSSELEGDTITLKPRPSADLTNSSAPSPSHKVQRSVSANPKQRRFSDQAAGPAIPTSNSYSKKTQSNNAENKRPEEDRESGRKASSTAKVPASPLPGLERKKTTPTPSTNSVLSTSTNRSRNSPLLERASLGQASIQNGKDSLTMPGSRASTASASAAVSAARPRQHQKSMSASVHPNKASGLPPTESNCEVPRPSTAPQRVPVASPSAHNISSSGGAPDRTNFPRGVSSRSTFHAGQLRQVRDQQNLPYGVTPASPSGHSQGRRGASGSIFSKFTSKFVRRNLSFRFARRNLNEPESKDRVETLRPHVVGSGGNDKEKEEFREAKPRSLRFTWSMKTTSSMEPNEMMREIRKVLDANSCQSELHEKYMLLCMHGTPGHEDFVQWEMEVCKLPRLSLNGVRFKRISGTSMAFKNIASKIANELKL

Ephrin type-A receptor 2 = Ephrin type-A receptor 2 (Homo sapiens, UniProt P29317); assay: Inhibition of EphA2 (unknown origin)
[6] = molecular target: Receptor tyrosine-protein kinase erbB-2 (Homo sapiens, UniProt P04626); assay: Inhibition of ErbB2 (unknown origin)
[7] = molecular target: Fibroblast growth factor receptor 1 (Homo sapiens, UniProt P11362); assay: Inhibition of FGFR1 (unknown origin)
[8] = molecular target: Fibroblast growth factor receptor 3 (Homo sapiens, UniProt P22607); assay: Inhibition of FGFR3 (unknown origin)
[9] = molecular target: Serine/threonine-protein kinase WNK2 (Homo sapiens, UniProt Q9Y3S1); assay: Inhibition of WNK2 (unknown origin)
Chain of Serine/threonine-protein kinase WNK2 (Q9Y3S1 whole entry): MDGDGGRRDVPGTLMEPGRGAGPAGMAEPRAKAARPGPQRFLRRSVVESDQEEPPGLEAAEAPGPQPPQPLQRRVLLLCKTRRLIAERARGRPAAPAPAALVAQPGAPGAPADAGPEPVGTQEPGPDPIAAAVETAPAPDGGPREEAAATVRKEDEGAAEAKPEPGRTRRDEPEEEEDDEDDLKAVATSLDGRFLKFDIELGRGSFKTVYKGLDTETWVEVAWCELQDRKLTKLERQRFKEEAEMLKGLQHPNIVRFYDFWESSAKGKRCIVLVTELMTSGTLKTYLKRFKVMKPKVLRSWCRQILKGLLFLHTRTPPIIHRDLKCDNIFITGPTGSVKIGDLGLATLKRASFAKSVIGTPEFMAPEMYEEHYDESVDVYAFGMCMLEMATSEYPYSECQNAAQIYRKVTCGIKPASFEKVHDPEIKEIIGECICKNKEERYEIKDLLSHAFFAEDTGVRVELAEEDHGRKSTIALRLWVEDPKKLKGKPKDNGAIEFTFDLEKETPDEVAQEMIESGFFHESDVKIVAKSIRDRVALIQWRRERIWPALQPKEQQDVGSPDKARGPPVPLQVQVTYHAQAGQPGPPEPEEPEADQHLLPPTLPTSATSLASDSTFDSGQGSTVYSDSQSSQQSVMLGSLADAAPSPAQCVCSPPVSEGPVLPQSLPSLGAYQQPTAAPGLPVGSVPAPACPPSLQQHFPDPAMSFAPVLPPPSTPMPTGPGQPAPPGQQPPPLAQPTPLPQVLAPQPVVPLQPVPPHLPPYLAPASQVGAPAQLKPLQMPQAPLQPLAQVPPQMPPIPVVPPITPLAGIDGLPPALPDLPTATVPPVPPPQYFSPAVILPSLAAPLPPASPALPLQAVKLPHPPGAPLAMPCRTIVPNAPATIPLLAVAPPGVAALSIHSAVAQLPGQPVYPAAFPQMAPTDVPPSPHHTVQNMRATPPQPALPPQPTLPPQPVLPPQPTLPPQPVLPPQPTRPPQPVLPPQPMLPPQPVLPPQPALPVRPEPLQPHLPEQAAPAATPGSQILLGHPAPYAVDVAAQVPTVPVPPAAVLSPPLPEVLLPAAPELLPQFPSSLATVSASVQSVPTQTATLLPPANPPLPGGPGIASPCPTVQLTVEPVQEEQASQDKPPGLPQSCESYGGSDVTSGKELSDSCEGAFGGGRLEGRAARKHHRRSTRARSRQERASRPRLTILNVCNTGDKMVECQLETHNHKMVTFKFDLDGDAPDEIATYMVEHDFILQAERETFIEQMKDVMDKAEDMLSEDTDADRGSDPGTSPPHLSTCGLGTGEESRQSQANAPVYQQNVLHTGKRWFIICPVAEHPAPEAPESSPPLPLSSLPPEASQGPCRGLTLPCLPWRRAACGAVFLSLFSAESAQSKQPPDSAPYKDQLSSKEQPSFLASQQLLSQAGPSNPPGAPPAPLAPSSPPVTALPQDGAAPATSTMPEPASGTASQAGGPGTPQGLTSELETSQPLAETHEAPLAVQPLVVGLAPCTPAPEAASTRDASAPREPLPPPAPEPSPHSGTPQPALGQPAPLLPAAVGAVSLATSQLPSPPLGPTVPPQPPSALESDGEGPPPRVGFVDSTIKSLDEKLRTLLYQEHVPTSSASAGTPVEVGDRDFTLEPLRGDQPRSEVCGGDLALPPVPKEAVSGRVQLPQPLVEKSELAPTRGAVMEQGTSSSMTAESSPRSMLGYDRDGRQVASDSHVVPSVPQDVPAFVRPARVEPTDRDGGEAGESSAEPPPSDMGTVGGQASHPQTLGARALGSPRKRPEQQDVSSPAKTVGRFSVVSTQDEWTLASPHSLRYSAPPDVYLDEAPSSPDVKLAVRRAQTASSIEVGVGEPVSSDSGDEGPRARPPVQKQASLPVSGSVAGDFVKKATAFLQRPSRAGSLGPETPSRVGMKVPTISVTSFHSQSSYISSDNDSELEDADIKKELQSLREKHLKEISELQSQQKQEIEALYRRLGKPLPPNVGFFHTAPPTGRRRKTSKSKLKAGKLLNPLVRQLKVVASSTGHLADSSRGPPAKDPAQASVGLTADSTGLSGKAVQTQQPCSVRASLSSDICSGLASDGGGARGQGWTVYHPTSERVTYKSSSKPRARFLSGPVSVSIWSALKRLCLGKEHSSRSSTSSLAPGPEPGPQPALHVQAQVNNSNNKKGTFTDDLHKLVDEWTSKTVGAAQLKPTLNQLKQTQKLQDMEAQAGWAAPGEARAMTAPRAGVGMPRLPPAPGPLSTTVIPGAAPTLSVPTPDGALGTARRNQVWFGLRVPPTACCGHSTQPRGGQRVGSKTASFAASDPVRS

DLD-1 [10] = assay: Antitumor activity against human DLD-1 cells harboring KRAS G13D/IDH1 G97D/SMO T640A/APC I1417 mutant xenografted in mouse assessed as tumor growth inhibition at 5 mg/kg, po; assay type: functional; conditions: read-out: TGI
Method in brief: (§1)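 Single-agent dose ranging in human tumor xenograft mice at 2.5, 5 or 10 mg/kg oral. Tumor volume was measured by caliper as (L×W×W)/2. %TGI = 100×[1 − AUC(treatment/d)/AUC(vehicle/d)] from the fitted growth curve per dose group, relative to vehicle.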

LoVo [11] = assay: Antitumor activity against human LoVo cells harboring KRAS G13D/CDKN2A P48L/FBXW7 R505C/MSH2/SMO G16_L17insLL/A324T/NF1 R1276Q/Y1607fs17/APC1114 mutant xenografted in mouse assessed as tumor growth inhibition at 5 mg/kg, po; assay type: functional; conditions: read-out: TGI; method in brief: as §1
LoVo [12] = assay: Antitumor activity against human LoVo cells harboring KRAS G13D/CDKN2A P48L/FBXW7 R505C/MSH2/SMO G16_L17insLL/A324T/NF1 R1276Q/Y1607fs17/APC1114 mutant xenografted in mouse assessed as tumor growth inhibition at 10 mg/kg, po; assay type: functional; conditions: read-out: TGI; method in brief: as §1
[13] = Antitumor activity against human A2058-X1 cells harboring BRAF V600E/PTEN L112Q/V175/TP53 V274F mutant xenografted in mouse assessed as tumor growth inhibition at 10 mg/kg, po; assay type: functional; conditions: A2058-X1, read-out: TGI; method in brief: as §1
Calu-6 = assay: Antitumor activity against human Calu-6 cells harboring KRAS Q61K and TP53 R196 mutant xenografted in mouse assessed as tumor growth inhibition at 10 mg/kg, po; assay type: functional; conditions: read-out: TGI; method in brief: as §1
NCI-H460 = assay: Antitumor activity against human NCI-H460 cells harboring KRAS Q61H/PIK3CA E545K/LKB1 Q37/CDKN2A mutant xenografted in mouse assessed as tumor growth inhibition at 2.5 mg/kg, po; assay type: functional; conditions: read-out: TGI
Method in brief: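 Human tumor xenografts in mice were dosed orally at the indicated mg/kg. Tumor volume was measured with calipers as (L×W×W)/2. %TGI = 100 × [1 − (AUC treatment/d)/(AUC vehicle/d)], using the area under the fitted tumor-growth curve per day for each dose group relative to vehicle.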

Hs-578T = assay: Antiproliferative activity against human Hs-578T cells assessed as reduction in cell viability incubated for 96 hrs in presence of 4-(2-(1H-indazol-4-yl)-6-((4-(methylsulfonyl)piperazin-1-yl)methyl)thieno[3,2-d]pyrimidin-4-yl)morpholine; assay type: functional, cell-based
A-375 = assay: Antiproliferative activity against human A-375 cells assessed reduction in cell viability incubated for 4 days in presence of 4-(2-(1H-indazol-4-yl)-6-((4-(methylsulfonyl)piperazin-1-yl)methyl)thieno[3,2-d]pyrimidin-4-yl)morpholine by celltiter-glo assay; assay type: functional; conditions: time 4 day
Method in brief: (§2)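 4-day CellTiter-Glo viability read-out on melanoma lines, cells exposed to increasing concentrations of each inhibitor alone and in combination.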

LOX IMVI = assay: Antiproliferative activity against human LOX IMVI cells assessed reduction in cell viability incubated for 4 days in presence of 4-(2-(1H-indazol-4-yl)-6-((4-(methylsulfonyl)piperazin-1-yl)methyl)thieno[3,2-d]pyrimidin-4-yl)morpholine by celltiter-glo assay; assay type: functional; conditions: time 4 day; method in brief: as §2
A2058 [14] = assay: Antitumor activity against human A2058 cells xenografted in mouse assessed as tumor growth inhibition at 6 mg/kg, po administered once a day for 21 days in presence of 4-(2-(1H-indazol-4-yl)-6-((4-(methylsulfonyl)piperazin-1-yl)methyl)thieno[3,2-d]pyrimidin-4-yl)morpholine; assay type: functional; conditions: A2058, 504 h, time 21 day, read-out: TGI
Method in brief: (§3)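 Human tumor xenografts in mice. Drugs given orally, as single agents or combined with the PI3K inhibitor. Schedules were daily (QD) or every third day (Q3D) over 21 days. Tumor volume was measured by caliper as (L×W×W)/2. %TGI = 100×[1 − AUC(treatment/d)/AUC(vehicle/d)] from fitted growth curves, with group means. Tumor lysates were immunoblotted for pS6.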

DLD-1 [15] = assay: Antitumor activity against human DLD-1 cells xenografted in mouse assessed as tumor growth inhibition at 15 mg/kg, po administered once a day for 21 days; assay type: functional; conditions: DLD-1, 504 h, time 21 day, read-out: TGI; method in brief: as §3
NCI-H2122 = assay: Antitumor activity against human NCI-H2122 cells xenografted in mouse assessed as tumor growth inhibition at 15 mg/kg, po administered every third day for 21 days; assay type: functional; conditions: NCI-H2122, 504 h, time 21 day, read-out: TGI
Method in brief: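 Dosing was oral, every third day (Q3D) across 21 days, with single agents or the MEK plus PI3K combination in NCI-H2122 xenograft mice. Tumor volume was calculated as (L×W×W)/2 from caliper measurements. %TGI was derived from fitted-curve AUC per day relative to vehicle, with body weight monitored.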

888-mel = assay: Inhibition of ERK phosphorylation in human 888-mel cells incubated for 24 hrs in presence of 4-(2-(1H-indazol-4-yl)-6-((4-(methylsulfonyl)piperazin-1-yl)methyl)thieno[3,2-d]pyrimidin-4-yl)morpholine by immunoblotting analysis; assay type: cell-based
A2058 [16] = assay: Antitumor activity against human A2058 cells harboring BRAF V600E/PTEN deletion mutant xenografted in mouse assessed as decrease in cyclin D1 level at 15 mg/kg, po administered every third day for 21 days and measured after 8 hrs post dose in presence of 4-(2-(1H-indazol-4-yl)-6-((4-(methylsulfonyl)piperazin-1-yl)methyl)thieno[3,2-d]pyrimidin-4-yl)morpholine by Western blot analysis; assay type: functional, organism-based; conditions: time 512.0 hrs

**Q.** Which IC50 [1] does the source give for `O=C(c1ccc(F)c(F)c1Nc1ccc(I)cc1F)N1CC(O)([C@@H]2CCCCN2)C1` [COBIMETINIB] here?
**A.** Its IC50 is > 10 µM.

**Q.** What about the IC50 [2] of the same compound?
**A.** The IC50 was > 10 µM.

**Q.** What about the IC50 [3] of the same compound?
**A.** Its IC50 is > 10 µM.

**Q.** And the IC50 (CDK6/cyclin D3)?
**A.** The IC50 was > 10 µM.

**Q.** What about the IC50 [4] of the same compound?
**A.** Its IC50 is > 10 µM.

**Q.** What about the IC50 [5] of the same compound?
**A.** The IC50 was > 10 µM.

**Q.** What about the IC50 (Ephrin type-A receptor 2) of the same compound?
**A.** Its IC50 is > 10 µM.

**Q.** And the IC50 [6]?
**A.** The IC50 was > 10 µM.

**Q.** And the IC50 [7]?
**A.** Its IC50 is > 10 µM.

**Q.** And the IC50 [8]?
**A.** Its IC50 is > 10 µM.

**Q.** What about the IC50 [9] of the same compound?
**A.** The IC50 was > 10 µM.

**Q.** What about the inhibition in vivo at 5 mg/kg (DLD-1 [10]) of the same compound?
**A.** The inhibition in vivo at 5 mg/kg was 50.2%.

**Q.** And the inhibition in vivo at 5 mg/kg (LoVo [11])?
**A.** The inhibition in vivo at 5 mg/kg was 73%.

**Q.** And the inhibition in vivo at 10 mg/kg (LoVo [12])?
**A.** The inhibition in vivo at 10 mg/kg was 98%.

**Q.** What about the inhibition in vivo at 10 mg/kg [13] of the same compound?
**A.** The inhibition in vivo at 10 mg/kg was 61%.

**Q.** What about the inhibition in vivo at 10 mg/kg (Calu-6) of the same compound?
**A.** The inhibition in vivo at 10 mg/kg was 44%.

**Q.** And the inhibition in vivo at 2.5 mg/kg (NCI-H460)?
**A.** Its inhibition in vivo at 2.5 mg/kg is 32%.

**Q.** What about the Activity (Hs-578T) of the same compound?
**A.** The Activity was “inactive”.

**Q.** What about the Activity (A-375) of the same compound?
**A.** Its Activity is 60%.

**Q.** And the Activity (LOX IMVI)?
**A.** Its Activity is 60%.

**Q.** And the inhibition in vivo at 6 mg/kg (A2058 [14])?
**A.** Its inhibition in vivo at 6 mg/kg is 73%.

**Q.** What about the inhibition in vivo at 15 mg/kg (DLD-1 [15]) of the same compound?
**A.** The inhibition in vivo at 15 mg/kg was 2%.

**Q.** What about the inhibition in vivo at 15 mg/kg (NCI-H2122) of the same compound?
**A.** Its inhibition in vivo at 15 mg/kg is 71%.

**Q.** And the inhibition (888-mel)?
**A.** Its inhibition is “Active”.

**Q.** And the Activity (A2058 [16])?
**A.** Its Activity is “Active”.
